Source: ChEMBL document CHEMBL1128227, “Cosalane analogues with enhanced potencies as inhibitors of HIV-1 protease and integrase” (J Med Chem, 1995)

Experiments:
[1] = biological target: Human immunodeficiency virus type 1 protease (Human immunodeficiency virus 1, UniProt Q72874); assay: Inhibition of HIV -1 protease
In short: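 Purified HIV-1 protease with the peptide substrate Ala-Ser-Glu-Asn-Tyr-Pro-Ile-Val-Glu-amide. Cleavage quantified by reverse-phase HPLC. Compounds tested as ammonium salts. Values are means of at least two experiments.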

[2] = system: MT4; assay: Viral cytopathicity against HIV -2 (LAV-2 rod)strain determined in MT-4 cells; format: functional, cell-based; settings: Homo sapiens
[3] = species: Homo sapiens; assay: Inhibition of p24 production in Peripheral blood lymphocytes; format: functional, organism-based
In short: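 Phytohemagglutinin-stimulated peripheral blood lymphocytes infected with HIV-1 WUJO. Read-out is virion-associated p24 production. Compounds tested as ammonium salts. Values are means of at least two experiments.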

[4] = system: HeLa; assay: Antiviral activity was determined against Respiratory syncytial virus(strain Long) in HeLa cells by measuring concentration required to reduce virus induced cytopathogenicity by 50%.; format: functional, cell-based; settings: Homo sapiens
In short: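 RSV cytopathicity in HeLa cells. Compound added immediately after virus infection and left in the culture. Virus-induced cytopathogenicity scored at day 5 post-infection. IC50 in μg/mL.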

[5] = system: HEL; assay: Anti viral activity against HEL cytotoxicity by minimum cytotoxic concentration that causes a microscopically detectable alteration of normal cell morphology after 2 day of treatment.; format: functional; settings: Homo sapiens, 48 h
[6] = system: MDCK; assay: Antiviral activity was determined against Influenza virus A(strain Ishikawa) in MDCK cells by measuring concentration required to reduce virus induced cytopathogenicity by 50%.; format: functional, cell-based; settings: Canis lupus familiaris
In short: (§1)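 Tested in MDCK cells, with compound applied right after infection and left on. Cytopathic effect of influenza A (Ishikawa) or B (Singapore) was read at day 5 pi. IC50 is the concentration halving cytopathogenicity, in µg/mL.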

[7] = system: Vero; assay: Antiviral activity was determined against Tacaribe virus in Vero cells by measuring concentration required to reduce virus induced cytopathogenicity by 50%.; format: functional, cell-based; settings: Chlorocebus sabaeus
[8] = system: MOLT-4; assay: Gaint cell formation between HIV-2 (LAV-2 rod) infected HUT-78 cells and uninfected MOLT-4(clone-8)cells; format: functional, cell-based; settings: Homo sapiens
In short: (§2)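 Syncytium assay: HUT-78 cells persistently infected with HIV-1 (HTLV-IIIB) or HIV-2 (LAV-2ROD) were co-cultured with uninfected MOLT-4 (clone 8) cells, and giant-cell formation was scored. Compounds tested as ammonium salts. Values are means of at least two experiments.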

[9] = biological target: Human immunodeficiency virus type 1 integrase (Human immunodeficiency virus 1, UniProt Q7ZJM1); assay: Inhibition of HIV -1 Integrase
In short: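 Purified HIV-1 integrase. 3'-processing and strand-transfer (integration) activities were measured with synthetic double-stranded oligonucleotides mimicking viral DNA ends. Compounds tested as ammonium salts. Values are means of at least two experiments.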

[10] = system: HEL; assay: Antiviral activity was determined against Vesicular stomatitis virus in HEL cells by measuring concentration required to reduce virus induced cytopathogenicity by 50%.; format: functional, cell-based; settings: Homo sapiens
[11] = system: MT4; assay: Cytotoxical effect against MT-4 cell lines was determined by reduction of cellular viability. data represent mean value of at least two separate experiments.; format: functional; settings: Homo sapiens
In short: (§3)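 Compounds tested as ammonium salts. Cytotoxicity in CEM-SS, MT-4 or PBL cultures taken from the reduction in cellular viability. Values are means of at least two separate experiments.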

[12] = system: HEL; assay: Antiviral activity was determined against Herpes simplex virus -1 TK- in HEL cells by measuring concentration required to reduce virus induced cytopathogenicity by 50%.; format: functional, cell-based; settings: Homo sapiens
[13] = system: HEL; assay: Antiviral activity was determined against (Herpes simplex virus -2) by concentration required to reduce virus induced cytopathogenicity by 50%.; format: functional, cell-based; settings: Homo sapiens
[14] = system: Vero; assay: Anti viral activity against Vero cellular cytotoxicity by minimum cytotoxic concentration that causes a microscopically detectable alteration of normal cell morphology after 2 day of treatment.; format: functional; settings: Chlorocebus sabaeus, 48 h
[15] = system: HEL; assay: Antiviral activity was determined against Human cytomegalovirus (strain Davis) in HEL cells by measuring concentration required to reduce virus induced cytopathogenicity by 50%.; format: functional, cell-based
[16] = system: HEL; assay: Antiviral activity was determined against Herpes simplex virus -1 in HEL cells by measuring concentration required to reduce virus induced cytopathogenicity by 50%.; format: functional, cell-based; settings: Homo sapiens
[17] = system: CCRF-CEM; assay: Cytotoxical effect against CEM cell lines was determined by reduction of cellular viability. data represent mean value of at least two separate experiments.; format: functional; settings: Homo sapiens; in short: as §3
[18] = species: Homo sapiens; assay: Cytotoxical effect against PBL cell lines was determined by reduction of cellular viability. data represent mean value of at least two separate experiments.; format: functional; in short: as §3
[19] = system: HeLa; assay: Anti viral activity against HeLa cytotoxicity by minimum cytotoxic concentration that causes a microscopically detectable alteration of normal cell morphology after 2 day of treatment.; format: functional; settings: Homo sapiens, 48 h
[20] = system: HEL; assay: Antiviral activity was determined against Herpes simplex virus -1 TK-/TK+ in HEL cells by measuring concentration required to reduce virus induced cytopathogenicity by 50%.; format: functional, cell-based; settings: Homo sapiens
[21] = system: Vero; assay: Antiviral activity was determined against Junin virus in Vero cells by measuring concentration required to reduce virus induced cytopathogenicity by 50%.; format: functional, cell-based; settings: Chlorocebus sabaeus
[22] = system: MT4; assay: Viral cytopathicity against HIV -I (HTLV-IIIb) strain determined in MT-4 cells; format: functional, cell-based; settings: Homo sapiens
[23] = system: MDCK; assay: Anti viral activity against MDCK cytotoxicity by minimum cytotoxic concentration that causes a microscopically detectable alteration of normal cell morphology after 2 day of treatment.; format: functional; settings: Canis lupus familiaris, 48 h
[24] = system: MDCK; assay: Antiviral activity was determined against Influenza virus B(strain Singapore) MDCK cells by measuring concentration required to reduce virus induced cytopathogenicity by 50%.; format: functional, cell-based; settings: Canis lupus familiaris; in short: as §1
[25] = system: MOLT-4; assay: Gaint cell formation between HIV-1 (HTLV-IIIB) infected HUT-78 cells and uninfected MOLT-4(clone-8)cells; format: functional, cell-based; settings: Homo sapiens; in short: as §2
[26] = system: HEL; assay: Antiviral activity was determined against Vaccinia virus in HEL cells by measuring concentration required to reduce virus induced cytopathogenicity by 50%.; format: functional, cell-based; settings: Homo sapiens
[27] = system: MDCK; assay: Antiviral activity against MDCK cells by measuring minimum cytotoxic concentration that causes a microscopically detectable alteration of normal cell morphology after 2 day of treatment.; format: functional; settings: Canis lupus familiaris, 48 h
[28] = system: Vero; assay: Antiviral activity against Vero cells by measuring minimum cytotoxic concentration that causes a microscopically detectable alteration of normal cell morphology after 2 day of treatment.; format: functional; settings: Chlorocebus sabaeus, 48 h
[29] = species: Homo sapiens; assay: Cytotoxical effect against PBL cell lines was determined by reduction of cellular viability; format: functional; in short: as §3
[30] = system: MOLT-4; assay: Giant cell formation between HIV-2 (LAV-2 rod) infected HUT-78 cells and uninfected MOLT-4(clone-8)cells; format: functional, cell-based; settings: Homo sapiens; in short: as §2
[31] = system: HEL; assay: Antiviral activity against HEL cells by measuring minimum cytotoxic concentration that causes a microscopically detectable alteration of normal cell morphology after 2 day of treatment.; format: functional; settings: Homo sapiens, 48 h
[32] = system: MT4; assay: Cytotoxical effect against MT-4 cell lines was determined by reduction of cellular viability; format: functional; settings: Homo sapiens; in short: as §3
[33] = system: CCRF-CEM; assay: Cytotoxical effect against CEM cell lines was determined by reduction of cellular viability; format: functional; settings: Homo sapiens; in short: as §3
[34] = system: MOLT-4; assay: Giant cell formation between HIV-1 (HTLV-IIIB) infected HUT-78 cells and uninfected MOLT-4(clone-8)cells; format: functional, cell-based; settings: Homo sapiens; in short: as §2
[35] = system: HeLa; assay: Antiviral activity against HeLa cells by measuring minimum cytotoxic concentration that causes a microscopically detectable alteration of normal cell morphology after 2 day of treatment.; format: functional; settings: Homo sapiens, 48 h

Chain of Human immunodeficiency virus type 1 integrase (Q7ZJM1 whole entry): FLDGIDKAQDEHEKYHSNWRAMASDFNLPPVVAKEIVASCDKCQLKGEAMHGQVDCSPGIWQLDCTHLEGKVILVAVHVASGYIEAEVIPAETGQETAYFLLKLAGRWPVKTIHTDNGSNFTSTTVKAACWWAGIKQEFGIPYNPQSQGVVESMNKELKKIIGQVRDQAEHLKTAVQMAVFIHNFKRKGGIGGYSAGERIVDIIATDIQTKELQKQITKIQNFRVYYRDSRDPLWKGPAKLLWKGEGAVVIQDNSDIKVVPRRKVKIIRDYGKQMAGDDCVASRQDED

Compound	IC50 [1] [µM]	IC50 [2] [µM]	IC50 [3] [µM]	IC50 [4]	IC50 [6]	IC50 [7]	IC50 [9] [µM]	IC50 [10]	IC50 [12]	IC50 [13]	IC50 [15]	IC50 [16]	IC50 [20]	IC50 [21]	IC50 [22] [µM]	IC50 [24]	IC50 [26]	MCC [27] [µg/mL]	MCC [28] [µg/mL]	CC50 [29] [µM]	further results
CCCCCC=C(c1cc(Cl)c(O)c(C(=O)NO)c1)c1cc(Cl)c(O)c(C(=O)NO)c1	58	> 40	112	> 4 µM	> 4 µM	> 2 µM	4	> 20 µM	5 µM	> 5 µM	> 5 µM	5 µM	> 5 µM	> 2 µM	21.9	> 4 µM	5 µM	–	–	–	CC50 [5]: 20 µM; IC50 [8]: 40 µM; CC50 [11]: > 40 µM; CC50 [14]: 5 µM; CC50 [17]: 36.2 µM; CC50 [18]: 148 µM; CC50 [19]: 4 µM; CC50 [23]: 4 µM; IC50 [25]: 8 µM
O=C(O)c1cc(C(=CCC23CC4CC(CC(C4)C2)C3)c2cc(Cl)c(O)c(C(=O)O)c2)cc(Cl)c1O	0.37	–	148	4 µg/mL	> 4 µg/mL	> 20 µg/mL	7	> 5 µg/mL	> 5 µg/mL	> 20 µg/mL	11 µg/mL	> 5 µg/mL	> 5 µg/mL	> 20 µg/mL	> 40	> 4 µg/mL	> 5 µg/mL	4	50	185	IC50 [30]: > 40 µM; MCC [31]: 50 µg/mL; CC50 [32]: > 40 µM; CC50 [33]: 105 µM; IC50 [34]: > 40 µM; MCC [35]: 20 µg/mL
CC(CCC=C(c1cc(Cl)c(O)c(C(=O)O)c1)c1cc(Cl)c(O)c(C(=O)O)c1)[C@H]1CC[C@H]2[C@@H]3CC[C@@H]4CCCC[C@]4(C)[C@H]3CC[C@]12C (some centres not stated)	1.5	> 31.3	39	4 µg/mL	> 12 µg/mL	> 5 µg/mL	2.2	> 20 µg/mL	> 20 µg/mL	> 20 µg/mL	> 20 µg/mL	> 20 µg/mL	> 20 µg/mL	> 5 µg/mL	27.2	> 20 µg/mL	13 µg/mL	20	20	135	IC50 [30]: 40 µM; MCC [31]: 50 µg/mL; CC50 [32]: 31.4 µM; CC50 [33]: 69.5 µM; IC50 [34]: 24 µM; MCC [35]: 100 µg/mL
